Experimental data taken from ChEMBL document CHEMBL3525992, “Identification of 20(S)-protopanaxadiol metabolites in human liver microsomes and human hepatocytes” (Drug Metab Dispos, 2011).

Key:
[1] = system: Hepatocyte; test: Drug level in human hepatocytes treated with 20(S)-protopanaxadiol at 50 uM after 180 mins by liquid chromatography-electrospray ionization ion trap mass spectrometry; format: ADME, cell-based; details: 3 h
Procedure, shortened: (§1)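 Human hepatocytes (2 million cells/ml) in Williams' E medium with substrate 50 µM, 0.5% (v/v) final MeOH, 37°C for 3 h. Negative controls were substrate at 0 h and no substrate at 3 h. Quenched with equal volume acetonitrile, in duplicate. Methanol was added, then centrifugation, dry-down and reconstitution. Analysed by C8 reversed-phase LC with formic acid/methanol–ammonium acetate gradient, ESI ion trap MSⁿ, m/z 100–800.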

[2] = system: Liver microsome; test: Retention time of the compound in mixed human liver microsomes treated with 20(S)-protopanaxadiol at 50 uM after 60 mins by liquid chromatography-electrospray ionization ion trap mass spectrometry; format: ADME; details: 1 h
Procedure, shortened: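 Pooled HLM protein 1.0 mg/ml with substrate 50 µM in 100 mM potassium phosphate pH 7.4, 0.1% (v/v) final MeOH. Preincubated 3 min at 37°C, started with 2.0 mM NADPH, incubated 60 min. Stopped with equal volume ice-cold acetonitrile. Controls lacked NADPH or substrate, in duplicate. Analysed on C8 reversed-phase column, formic acid methanol/ammonium acetate gradient, ESI ion trap MSⁿ.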

[3] = Drug excretion in Sprague-Dawley rat feces treated with 20(S)-protopanaxadiol at 100 mg/kg/day, po qd for 11 days administered via gavage by liquid chromatography-electrospray ionization ion trap mass spectrometry; format: ADME, organism-based; parameters: route oral; details: in vivo, 264 h
Procedure, shortened: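 PPD given by gavage at 10 mg/ml in 0.5% carboxymethyl cellulose sodium, 0.5% polysorbate-80 and 99% saline; 20 rats, one per metabolic cage. Feces collected over 0–288 h (48 h after last dose), blanks taken before dosing, frozen at -20°C.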

[4] = system: Liver microsome; test: Drug metabolism in mixed human liver microsomes assessed as metabolite 7-2 ((2S,3S,4S,5R,6S)-6-(2-((2R,5S)-5-((3S,5R,8R,9R,10R,12R,14R,17S)-3,12-dihydroxy-4,4,8,10,14-pentamethylhexadecahydro-1H-cyclopenta[a]phenanthren-17-yl)-5-methyltetrahydrofuran-2-yl)propan-2-yloxy)-3,4,5-trihydroxytetrahydro-2H-pyran-2-carboxylic acid) formation at 50 uM after 120 mins by liquid chromatography-electrospray ionization ion trap mass spectrometry in presence of UDPGA; format: ADME
Procedure, shortened: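 Pooled human liver microsomes, 1.0 mg/ml protein, in 50 mM Tris-HCl pH 7.4 with 10 mM MgCl₂, 2 mM UDPGA and 25 µg/mL alamethicin. Preincubated 3 min at 37°C, started with substrate 50 µM (final MeOH 0.1%), run 120 min, stopped with ice-cold acetonitrile. Time-0 controls; duplicates. Analysed by LC/ESI ion-trap MSn.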

[5] = Retention time of the compound treated with 20(S)-protopanaxadiol at 100 uM measured after 60 mins by liquid chromatography-electrospray ionization ion trap mass spectrometry in presence of 10 uM 3-chloroperoxybenzoic acid; format: physicochemical; details: 1 h
Procedure, shortened: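 PPD 100 µM oxidised chemically with m-CPBA 10 µM in CH₂Cl₂, stirred at room temperature for 15 and 60 min. Mixture poured into Na₂CO₃-saturated ice water and extracted three times with ether before LC/MS analysis.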

[6] = system: Hepatocyte; test: Retention time of the compound in human hepatocytes treated with 20(S)-protopanaxadiol at 50 uM after 180 mins by liquid chromatography-electrospray ionization ion trap mass spectrometry; format: ADME, cell-based; details: 3 h; procedure, shortened: as §1

Row | Drug metabolism [1] | Retention_time [2] [min] | Drug excretion [3] | Retention_time [6] [min] | Compound | Drug metabolism [4] | Retention_time [5] [min]
1 | metabolite_detected | 19.7 | metabolite_detected | – | CC(C)(O)[C@H]1CC[C@@](C)([C@H]2CC[C@]3(C)[C@@H]2[C@H](O)C[C@@H]2[C@@]4(C)CCC(=O)C(C)(C)[C@@H]4CC[C@]23C)O1 | – | –
2 | metabolite_detected | 19.1 | metabolite_detected | – | CC(C)(O)[C@@H]1CC[C@@](C)([C@H]2CC[C@]3(C)[C@@H]2[C@H](O)C[C@@H]2[C@@]4(C)CCC(=O)C(C)(C)[C@@H]4CC[C@]23C)O1 | – | –

The remaining lines, values behind:

Row | Compound | Drug metabolism [1] | Retention_time [2] [min] | Drug excretion [3] | Retention_time [6] [min] | Drug metabolism [4] | Retention_time [5] [min]
3 | CC(C)(O)[C@H]1CC[C@@](C)([C@H]2CC[C@]3(C)[C@@H]2[C@H](O)C[C@@H]2[C@@]4(C)CC[C@H](O)C(C)(C)[C@@H]4CC[C@]23C)O1 | metabolite_detected | 19.8 | metabolite_detected | – | metabolite_detected | 19.8
4 | CC(C)(O)[C@@H](O)CC[C@](C)(O)[C@H]1CC[C@]2(C)[C@@H]1[C@H](O)C[C@@H]1[C@@]3(C)CC[C@H](O)C(C)(C)[C@@H]3CC[C@]12C | – | – | – | 13.2 | – | –
5 | CC1(C)O[C@H]1CC[C@](C)(O)[C@H]1CC[C@]2(C)[C@@H]1[C@H](O)C[C@@H]1[C@@]3(C)CC[C@H](O)C(C)(C)[C@@H]3CC[C@]12C | metabolite_detected | 18.7 | metabolite_detected | – | – | 18.7
